Only some compounds are listed: those with a hit (about 3.3% of all), similar ones and a draw of the others.
SENP8 block-1: SENP8 protease inhibitors, primary screen, biochemical, luminescence. purified SENP8, Z-RLRGG-aminoluciferin cleavage. inhibition, % at 10 µM. actives 1.2% (n = 330,000); in the data active = inhibition above about 50%
SENP1 FRET inh: human SENP1 catalytic domain inhibitors, primary screen, biochemical, FRET, uHTS; actives 0.21% (n = 360,000); Sentrin-specific protease 1 (Homo sapiens), Q9P0U3; AID 624204, 2012; recombinant SENP1 catalytic domain, CyPet-SUMO1-YPet FRET cleavage; inhibition, % at 10 µM;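 active = inhibition at least 30% at 10 µM, raw YFP signal under a set limit, fluorescence ratio 0.5 to 1.5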;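 note: 0% = enzyme with DMSO and 100% = no enzyme wells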
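material = recombinant human SENP1 catalytic domain, His6-tagged | quantity = 20 pM enzyme | reagent = 25 nM SUMO1 FRET substrate | compound dosing = 10 µM single point, 0.5% DMSO | timing = 50 min enzyme reaction, room temperature, light-protected | detection = FRET, CFP and YFP emission | control set = no-enzyme low, enzyme-DMSO high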
CendR NRP1 mod: modulators of CendR peptide binding to NRP-1, primary screen, biochemical, fluorescence polarization, uHTS; Neuropilin-1 (Homo sapiens), O14786; FAM-RPARPAR peptide binding to NRP-1; inhibition, % at 25 µM; actives 0.85% (n = 360,000);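 active = inhibition or corrected inhibition above about 18%, plus a signal ratio from 0.5 to 1.5, limit read from the data, passing the limit was not always enough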
SENP8 block-2: human SENP8 protease inhibitors, primary screen, biochemical, fluorescence, Nedd8 protein substrate, uHTS. recombinant SENP8. inhibition, % at 20 µM. actives 0.64% (n = 360,000); in the data active = inhibition mostly above about 40%, no sharp cut-off; inactive = mostly below about 27%
SENP6 inh: SENP6 protease inhibitors, primary screen, biochemical, luminescence, uHTS | Recombinant SENP6 catalytic domain, aminoluciferin luminescence | actives 1.8% (n = 330,000) | Sentrin-specific protease 6 (Homo sapiens), Q9GZR1 | inhibition, % at 10 µM;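 active = inhibition above about 50% at the single tested dose, limit read from the data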;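 note: plate controls were DMSO wells with enzyme for no effect and DMSO wells lacking enzyme for full effect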
Target sequence (Q9GZR1 628-1112 limits assumed): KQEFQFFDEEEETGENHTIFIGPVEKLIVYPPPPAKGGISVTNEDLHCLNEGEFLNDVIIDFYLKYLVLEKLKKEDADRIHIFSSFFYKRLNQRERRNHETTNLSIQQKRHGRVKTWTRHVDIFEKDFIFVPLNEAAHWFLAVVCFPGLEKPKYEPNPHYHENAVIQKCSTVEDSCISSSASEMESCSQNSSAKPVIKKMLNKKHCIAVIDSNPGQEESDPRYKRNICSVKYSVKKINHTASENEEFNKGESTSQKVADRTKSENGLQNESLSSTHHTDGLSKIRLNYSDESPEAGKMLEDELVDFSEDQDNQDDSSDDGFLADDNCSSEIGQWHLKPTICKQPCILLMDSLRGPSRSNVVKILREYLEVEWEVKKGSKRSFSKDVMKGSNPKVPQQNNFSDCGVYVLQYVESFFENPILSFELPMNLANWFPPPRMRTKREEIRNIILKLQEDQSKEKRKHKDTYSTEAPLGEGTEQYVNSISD
SENP7 inh: SENP7 protease inhibitors, primary screen, biochemical, luminescence, uHTS. actives 1.5% (n = 330,000). recombinant SENP7, Z-RLRGG-aminoluciferin luminescence, 40 min. inhibition, % at 5 µM. Sentrin-specific protease 7 (Homo sapiens), Q9BQF6. AID 434973, 2010;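 active = inhibition above about 50% at the single test dose, limit read from the data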;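 note: plate controls were DMSO with enzyme for no effect and no enzyme buffer wells for full effect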
SENP1 inh conf: human SENP1 catalytic domain inhibitors, confirmation, biochemical, FRET endpoint, single concentration | actives 34% (n = 520) | inhibition, % at 10 µM | AID 651678, 2012 | recombinant SENP1, CyPet-SUMO1-YPet FRET cleavage | shares compounds with SENP1 FRET inh; in the data active = inhibition mostly above about 35%, no sharp cut-off; inactive = mostly below about 32%;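 note: 0% = enzyme with DMSO and 100% = no enzyme control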
SENP1 kinetic: human SENP1 catalytic domain inhibitors, confirmation, biochemical, kinetic FRET, single concentration; shares compounds with SENP1 FRET inh; recombinant SENP1, CyPet-SUMO1-YPet FRET kinetic cleavage; inhibition, % at 10 µM; actives 26% (n = 520); in the data active = inhibition mostly above about 32%, no sharp cut-off; inactive = mostly below about 29%;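 note: 0% = DMSO with enzyme and 100% = no enzyme substrate only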
Starred values were filed as active, the others as inactive; x = no result given.

SMILES	SENP8 block-1	SENP1 FRET inh	CendR NRP1 mod	SENP8 block-2	SENP6 inh	SENP7 inh	SENP1 inh conf	SENP1 kinetic
CCOC(=O)CNC(=O)CSc1nnc(NC(=O)c2ccc(C)cc2)s1	-6	2	-4	-11	-14	30	x	x
CC1(C(=O)NS(=O)(=O)c2ccc(F)cc2F)CCN1C(=O)c1ccc(C2CCCCC2)cc1 (configuration not stated)	x	0	7	18	x	x	x	x
O=C1c2c(-c3ccc(Br)cc3)noc2CCN1Cc1cn(Cc2cccnc2)nn1	x	3	-2	16	x	x	x	x
Oc1[nH]c2ccccc2c1N=Nc1ccccn1	x	8	-7	21	x	x	x	x
N#CCSc1ccccc1NC(=O)COC(=O)CCNC(=O)c1ccc([N+](=O)[O-])cc1	1	32*	-24	0	-13	3	8	6
CC1(C)CC(=O)C(N=Nc2ccc(-c3ccccc3)cc2)=C(O)C1	-4	63*	-40	28	-3	18	17	5
CCOc1ccc(N2C(=O)C(Cl)=C(Nc3ccccc3O)C2=O)cc1	24	36*	-68	6	41	-9	28	14
O=C(OCCO)c1c(C2=CCCCC2)oc2c1C(OCCO)CCC2 (configuration not stated)	x	1	8	-2	x	x	x	x
N#C/C(=C\c1ccc(/C=C(/C#N)c2nn(CCO)c(N)c2C#N)cc1)c1nn(CCO)c(N)c1C#N	5	38*	-30	-93	-11	-1	33	27
Oc1ccc(Cl)cc1C1=Nc2ccccc2N=C(c2ccco2)C1	-3	67*	-55	-312	-34	4	64*	52*
Cc1[nH][nH]c(=O)c1N=Nc1ccc(Cl)cc1	28	5	-6	22	49	37	x	x
O=C(Nc1ccc2ccccc2c1)C(c1ccccc1)n1c(=O)c(-c2cc3ccccc3[nH]2)nc2ccccc21 (configuration not stated)	x	-19	1	-419	x	x	x	x
COc1cc2cc(C)c(SCC(=O)N3CCOCC3)nc2cc1OC	-8	33*	-18	-16	-9	-7	21	16
c1ccc(CN2CCN(C3=Nc4cccc5cccc3c45)CC2)cc1	-3	83*	-31	27	-14	0	89*	53*
COc1ccc(N2CCN(CCCn3cnc4c(OC)ncnc43)CC2)cc1	x	-1	-8	-14	x	x	x	x
CN(C)CCCN(C(=O)COc1ccccc1)c1nc2ccc(F)cc2s1	3	-2	4	29	-6	9	x	x
c1cc(Nc2cccc3nccnc23)c2nccnc2c1	-38	52*	-46	36	-45	-17	61*	41*
COc1ccc([C@H]2CC(=O)C[C@@H](CCn3nnc4ccccc43)O2)cc1	x	1	18	9	x	x	x	x
O=C(NCc1ccc2c(c1)OCO2)C1CC(c2ccccc2O)=NO1 (configuration not stated)	-2	2	-1	11	-7	2	x	x
COC(=O)C[C@H]1CC[C@H](NS(=O)(=O)c2cn(C)cn2)[C@@H](CO)O1	x	2	-3	15	x	x	x	x
CCOc1ccccc1OCC(=O)NC1CCSc2ccccc21 (configuration not stated)	x	3	13	6	x	x	x	x
CC(=O)c1ccccc1Oc1nc(CN2CCOCC2)nc2scc(-c3cccs3)c12	-2	44*	-4	18	-8	-7	52*	33*
NC(=O)c1ncn([C@@H]2O[C@H](CNCc3cccn3-c3ccncc3)[C@@H](O)[C@H]2O)n1	x	-1	-3	0	x	x	x	x
Cc1cccc(C)c1NC(=O)C(C)n1c(-c2ccc(=O)[nH]c2)nc2ccccc21 (configuration not stated)	x	40*	-4	-31	x	x	37	25
O=C(NN1C(=O)/C(=C/c2ccc(O)c(O)c2)SC1=S)c1ccccc1	-12	32	-203	32	-16	5	x	x
SMILES	SENP8 block-1	SENP1 FRET inh	CendR NRP1 mod	SENP8 block-2	SENP6 inh	SENP7 inh	SENP1 inh conf	SENP1 kinetic
C[C@@H]1CN([C@@H](C)CO)C(=O)CCCn2nncc2CO[C@@H]1CN(C)S(=O)(=O)c1ccccc1	x	-2	-1	7	x	x	x	x
COc1ccc(CNC(=O)COC(=O)c2ccc3ccccc3n2)cc1	-7	38*	-16	3	4	10	26	23
O=C(NC(Cc1ccccc1)C(=O)O)/C(=C\c1ccc([N+](=O)[O-])cc1)NC(=O)c1ccco1 (configuration not stated)	-4	33*	-2	2	2	-6	2	4
Cc1cccc(N(C)c2cc(-c3ccc(F)cc3)nc3ccnn23)c1	x	-30	-1	-262	x	x	x	x
O=C(Nc1nccs1)c1cc2cc(Cl)ccc2oc1=O	21	45*	0	13	-13	3	96*	83*
COC(=O)c1cn(C(=O)c2ccco2)c2ccccc12	1	3	-6	2	15	-1	x	x
CCN1CCN(C(c2cccs2)C(C)NC(=O)c2c(F)cccc2F)CC1 (configuration not stated)	4	0	-3	6	-7	-7	x	x
COc1cc(/C=C/c2onc(C)c2[N+](=O)[O-])cc(OC)c1OC	2	49*	1	12	0	2	9	10
Cc1cccc(C)c1NC(=O)c1cc(S(=O)(=O)N2CCOCC2)cn1C	7	0	-5	22	4	0	x	x
Cc1c(C#N)c(O)n(CCO)c(=O)c1N=Nc1ccc(S(N)(=O)=O)cc1	-2	-16	-3	22	6	8	x	x
O=C(C[n+]1cccc2ccccc21)c1ccc(Cl)cc1	3	43*	-31	-27	-7	-5	4	6
CCOc1ccc(NC(=O)/C=C/c2ccccc2)c([N+](=O)[O-])c1	-8	37*	-13	32	-14	14	15	10
Cc1cc(C(=O)OCC(=O)NC(C)c2ccc(F)cc2)c(C)o1 (configuration not stated)	-7	-4	-7	10	-6	-8	x	x
O=C(O)Cn1c(O)c(C2=c3ccccc3=NC2=O)sc1=O	-2	66*	-71	21	-7	3	67*	36*
COc1cc(Cn2c3ccc(NC(=O)CCc4ccccc4)cc3c(=O)n2C)ccc1F	x	33*	-48	-458	x	x	4	5
COc1ccccc1Cc1c(-c2cccc(Br)c2)nc2ccc(Cl)cn12	x	33*	-69	-123	x	x	6	-2

Assay outcomes from PubChem.
